This is a sample that favours compounds with a hit; in the whole collection about 2% have one here.
NR2E3 ag-1: human photoreceptor-specific nuclear receptor agonism | actives 0.35% (n = 360,000) | Q9Y5X4 | CHO-S Gal4-NCOR/VP16-NR2E3 two-hybrid, luciferase | AID 602229 | inhibition of corepressor binding, % at 3.98 µM;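 active = inhibition above the mean of all tested compounds plus 3 SD, cut at about 70% in these data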;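 also: higher means lower luciferase signal from less NR2E3 corepressor binding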
Target sequence (Q9Y5X4 whole entry, looked up, the tested form may be a part): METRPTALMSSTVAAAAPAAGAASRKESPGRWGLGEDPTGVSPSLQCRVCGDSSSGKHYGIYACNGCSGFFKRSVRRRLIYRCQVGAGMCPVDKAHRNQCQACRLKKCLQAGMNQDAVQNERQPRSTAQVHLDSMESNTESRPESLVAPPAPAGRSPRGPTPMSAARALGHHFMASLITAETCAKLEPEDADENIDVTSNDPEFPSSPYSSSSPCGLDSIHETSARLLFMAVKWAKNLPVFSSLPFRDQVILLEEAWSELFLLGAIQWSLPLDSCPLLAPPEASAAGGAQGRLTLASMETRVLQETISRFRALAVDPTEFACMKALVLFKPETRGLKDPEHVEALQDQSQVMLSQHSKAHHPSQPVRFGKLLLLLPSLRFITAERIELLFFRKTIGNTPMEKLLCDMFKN
LMP1 NFkB inh: inhibitors of Epstein-Barr LMP1-induced NF-kappaB reporter; AID 504558; actives 0.69% (n = 350,000); LMP1-induced NF-kappaB luciferase reporter cells, luminescence; inhibition, % at 12.5 µM; in the data active = inhibition above about 41%; inconclusive = no clear call, values can overlap the other calls
HIF activator: HIF pathway transcriptional activation; U2OS HRE-luciferase reporter, luminescence; normalized: DMSO 0%, desferrioxamine 100%; activation, % at 7.5 µM (by protocol); actives 0.32% (n = 300,000);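 active = mean activation of at least 10% of the iron chelator positive control signal, with at least half of replicates also reaching 10%; inconclusive = mean and replicate majority disagree about reaching 10%; inactive = mean and most replicates under 10%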
NR2E3 ag-2: activates human photoreceptor nuclear receptor NR2E3; inhibition of corepressor binding, % at 4.78 µM; AID 2300; GST-NR2E3/biotin-RetCOR TR-FRET, 1536-well; actives 0.12% (n = 320,000); Q9Y5X4;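 active = percent inhibition above the cutoff of mean plus 3 SD of all tested compounds, set per screening campaign, cut at about 20% in these data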
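Test system – NR2E3–RetCOR corepressor complex · Quantity – NR2E3 fusion 1.35 nM · Buffer or medium – Tris pH 7.5 · Incubation – Compound–protein incubation for 5 h at 4 °C · Technique – TR-FRET, Eu(K)-anti-GST donor, streptavidin-D2 acceptor, ex 340, em 617/671 nm · Evaluation – percent inhibition of 671/617 nm emission ratio versus biotin and DMSO controls · Plate – 1536-well format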
TROY signal inh: inhibitors of TROY-dependent NF-kB signaling; Q293 LMP1-TROYcd NF-kB luciferase reporter, 4 h; actives 0.98% (n = 360,000); inhibition, % at 10 µM;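 active = compounds whose plate-normalised and pattern-corrected inhibition of the luciferase reporter signal at the single screening dose is 50% or more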
Each line names hits and unclear results; the compound was inactive in the other large screens.

Cc1c(Nc2cc(Cl)c3nonc3c2[N+](=O)[O-])c(=O)n(-c2ccccc2)n1C	TROY signal inh 83.6 (no result: HIF activator, NR2E3 ag-2)
O=S(=O)(Nc1ccc(-c2csc(-c3ccccc3)n2)cc1)c1ccc(F)cc1	none
CN(Cc1ccccc1)C(=O)c1ccc(NC(=O)Cc2ccc(NC(=O)C3CCN(S(=O)(=O)c4cccc([N+](=O)[O-])c4)CC3)cc2)cc1	none (no result: HIF activator, NR2E3 ag-2)
CC(=O)N/C(=N\c1nc(C)cc(C)n1)Nc1ccc2ccccc2c1	TROY signal inh 77.5
O=C(CN1C(=O)c2ccccc2S1(=O)=O)c1ccc(F)c(F)c1	LMP1 NFkB inh 46, TROY signal inh 72
O=C1NN(c2ccccc2)C(=O)C1=Cc1ccccc1O	none (no result: HIF activator, NR2E3 ag-2)
FC(F)Oc1ccc(NC(=S)Nc2ccc3cn[nH]c3c2)cc1	HIF activator 9.8
Cc1ccc(C)c(OCC(=O)NCC(c2ccco2)N2CCCCC2)c1 (stereo not drawn)	none
CCCS(=O)(=O)NC(=O)C1(C)CCN(C(=O)c2ccc(C(F)(F)F)nc2C)C1 (stereo not drawn)	none (no result: LMP1 NFkB inh, HIF activator, NR2E3 ag-2)
CN(CC(=O)Nc1ccccc1C(F)(F)F)C(=O)Cc1ccc(S(=O)(=O)N2CCOCC2)s1	none
Fc1ccccc1Cn1nnc(-c2ccc3c(c2)OCO3)n1	TROY signal inh 52.7
CC1CCCN(C(=O)c2ccc(S(=O)(=O)N3CCC(c4nc5ccccc5s4)CC3)cc2)C1 (stereo not drawn)	TROY signal inh 52
O=C(NCCO)Nc1ccc2nc(-c3ccco3)c(-c3ccco3)nc2c1	NR2E3 ag-2 46.2 (no result: NR2E3 ag-1, LMP1 NFkB inh, HIF activator, TROY signal inh)
CC(=O)c1c(O)c2ccccc2n(C2CCCCC2)c1=O	TROY signal inh 55.7
CC(=O)Oc1ccc(/C=C2/CCc3ccccc3C2=O)cc1	TROY signal inh 61.1
O=C(COC(=O)c1ccc(Cl)c(S(=O)(=O)N2CCCCCC2)c1)Nc1ccccc1	TROY signal inh 58
O=C(Nc1cc(-c2ccccc2)nn1C1CCCCC1)c1ccc(Cl)cc1	TROY signal inh 54 (no result: HIF activator, NR2E3 ag-2)
O=[N+]([O-])c1cc2ccccc2c(O)c1O	none (no result: HIF activator, NR2E3 ag-2)
c1ccc(COc2ccc(CN3CCN(c4ccccn4)CC3)cc2)cc1	TROY signal inh 57.2
COc1ccc(-c2nnc(NC(=O)c3ccc(S(=O)(=O)N4CCCc5ccccc54)cc3)o2)cc1	LMP1 NFkB inh 49
COc1ccc(C#Cc2ccc3c(c2)c(=O)c2ccccc2n3C)cc1	none
C[n+]1cccc(C(=O)NNC(=O)C23CC4CC(CC(C4)C2)C3)c1	TROY signal inh 52
CCC(=O)NC(c1ccc(C)cc1)c1cc(Cl)c2cccnc2c1O (stereo not drawn)	LMP1 NFkB inh 43 (no result: HIF activator, NR2E3 ag-2)
Cc1ccc(N(CC(=O)NC(C)C)C(=O)CCC(=O)Nc2ccccn2)cc1	none
COc1ccc(CNc2ncnc3sccc23)cc1OC	NR2E3 ag-1 80
C[C@H]1CC[C@H]2C(=O)N3[C@H](c4ccccc4Br)[C@@H](C)CC[C@H]3C(=O)N2[C@@H]1c1ccccc1Br	none (no result: NR2E3 ag-1, LMP1 NFkB inh, TROY signal inh)
CCOc1ccc2nc(NC(=O)c3ccccn3)sc2c1	LMP1 NFkB inh 57.4, TROY signal inh 66.6
Cc1cccc(NS(=O)(=O)c2ccc(C)c(C(=O)N3CCN(C(=O)c4ccco4)CC3)c2)c1	none (no result: HIF activator, NR2E3 ag-2)
COC(CNC(=O)c1ccc(N2CCC3(CC2)OCCO3)c([N+](=O)[O-])c1)OC	LMP1 NFkB inh 51.1
O=C(CSc1ccc(-c2cccnc2)nn1)Nc1ccccc1C(F)(F)F	none
COc1ccc(N/C=C2\CCc3ccccc3C2=O)cc1	TROY signal inh 70.2
CNC[C@H]1OCc2ccccc2-c2ccccc2C(=O)N([C@H](C)CO)C[C@H]1C	none (no result: HIF activator, NR2E3 ag-2)
CC1(C(=O)N2CCCCC2)CCN1C(=O)Cc1ccc(-c2ccccc2)cc1 (stereo not drawn)	none (no result: LMP1 NFkB inh, HIF activator, NR2E3 ag-2)
CC(C)NC(=O)C1(C)CCCN1Cc1csc2ccccc12 (stereo not drawn)	none (no result: LMP1 NFkB inh, HIF activator, NR2E3 ag-2)
COc1ccc(N2CCN(C(=O)C3CCCN(S(=O)(=O)c4ccc5c(c4)oc(=O)n5C)C3)CC2)cc1 (stereo not drawn)	none
COc1ccc(C(=O)N/C(=C\c2ccc3c(c2)OCO3)C(=O)N2CCOCC2)cc1	LMP1 NFkB inh 49
CC(C)(C)c1ccc(-n2nc(C#N)c(Cl)cc2=O)cc1	TROY signal inh 89.4 (no result: NR2E3 ag-2)
Cc1nc2ccc(NC(=O)c3ccc(Cl)c(S(=O)(=O)N(C)c4ccccc4)c3)cc2s1	TROY signal inh 56.2
COc1ccc(CCN(C)Cc2c(O)ccc3ccccc23)cc1OC	none
CSc1ccc(-c2nc(CSCC(=O)N3CCOCC3)c(C)o2)cc1	none
CC(=O)c1ccc(-n2c(CCC(=O)O)ccc2-c2ccc(Br)cc2)cc1	none

Screens: PubChem, several laboratories
